Laboratory results published in ChEMBL document CHEMBL1154198, “Chemical genetics of Plasmodium falciparum” (Nature, 2010).

Key:
Plasmodium falciparum [1] = test: ST_JUDE: Plasmodium falciparum K1 EC50 (uM) as measured by SYBR green dye; type: functional, organism-based
Trypanosoma brucei = test: ST_JUDE: Cytotoxicity using luciferase to measure ATP as an indicator of the viability of Trypanosoma brucei; type: functional, organism-based
[2] = ST_JUDE: Cytotoxicity using luciferase to measure ATP as an indicator of the viability of human foreskin fibroblast cells (BJ); type: toxicity, cell-based
Plasmodium falciparum [3] = test: ST_JUDE: Cytotoxicity against Plasmodium falciparum K1; type: functional, organism-based
In short: (§1)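 Asexual P. falciparum grown in human erythrocytes, exposed to compounds for 72 h, and growth read as the DNA quantity in treated versus control cultures. Dose-response run at 12 concentrations from 10 μM to 5 nM.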

Plasmodium falciparum [4] = test: ST_JUDE: Cytotoxicity against Plasmodium falciparum W2; type: functional, organism-based
Plasmodium falciparum [5] = test: ST_JUDE: Cytotoxicity against Plasmodium falciparum SB-A6; type: functional, organism-based
[6] = ST_JUDE: Cytotoxicity using luciferase to measure ATP as an indicator of the viability of human Burkitt''s lymphoma lymphoblast cells (Raji); type: toxicity, cell-based
[7] = ST_JUDE: Cytotoxicity using luciferase to measure ATP as an indicator of the viability of human epithelial embryonic kidney cells (HEK293); type: toxicity, cell-based
Plasmodium falciparum [8] = test: ST_JUDE: Cytotoxicity against Plasmodium falciparum Dd2; type: functional, organism-based
Toxoplasma gondii = test: ST_JUDE: Growth inhibition of to Toxoplasma gondii, in human U-2OS cells, as measured by luciferase.; type: functional, organism-based; details: RH, U2OS
In short: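 T. gondii parasites engineered to express luciferase; drug sensitivity read by luminescence.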

Plasmodium falciparum [9] = test: ST_JUDE: Cytotoxicity against Plasmodium falciparum V1/S; type: functional, organism-based
Plasmodium falciparum [10] = test: ST_JUDE: Plasmodium falciparum 3D7 EC50 (uM) as measured by SYBR green dye; type: functional, organism-based
Plasmodium falciparum [11] = test: ST_JUDE: Cytotoxicity against Plasmodium falciparum 3D7; type: functional, organism-based; in short: as §1
Leishmania major = test: ST_JUDE: Cytotoxicity using Alamar Blue to measure viability of Leishmania major; type: functional, organism-based
In short: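 L. major promastigotes; drug susceptibility read with Alamar Blue.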

Plasmodium falciparum [12] = test: ST_JUDE: Cytotoxicity against Plasmodium falciparum D10 transfected with yeast DHOD; type: functional, organism-based
[13] = ST_JUDE: Cytotoxicity using luciferase to measure ATP as an indicator of the viability of human epithelial hepatocellular carcinoma cells (HepG2); type: toxicity, cell-based

| SMILES | EC50 (Plasmodium falciparum [1]) | EC50 (Trypanosoma brucei) | EC50 [2] | EC50 (Plasmodium falciparum [3]) | EC50 (Plasmodium falciparum [4]) | EC50 (Plasmodium falciparum [5]) | EC50 [6] | EC50 [7] | EC50 (Plasmodium falciparum [8]) | EC50 (Toxoplasma gondii) | EC50 (Plasmodium falciparum [9]) | EC50 (Plasmodium falciparum [10]) | EC50 (Plasmodium falciparum [11]) | EC50 (Leishmania major) | EC50 (Plasmodium falciparum [12]) | EC50 [13] |
| --- | --- | --- | --- | --- | --- | --- | --- | --- | --- | --- | --- | --- | --- | --- | --- | --- |
| CCOC(=O)c1cnc2c(OC)cccc2c1Nc1ccc(OC)c(OC)c1 | 804 nM | > 43200 nM | > 45100 nM | 651 nM | 2700 nM | > 11600 nM | > 45100 nM | > 45100 nM | 676 nM | > 24700 nM | 865 nM | 858 nM | 476 nM | > 19300 nM | > 11600 nM | > 45100 nM |
| CN1C=CC(=Cc2sc3ccccc3[n+]2C)C=C1 | 388 nM |  |  |  |  |  |  |  |  |  |  | 873 nM |  |  |  |  |
| CC(C)CN1C(=O)c2ccccc2C(C(=O)Nc2ccc(F)c(Cl)c2)C1c1cccs1 (stereo not given) | 173 nM | 2620 nM | > 42300 nM | 421 nM | 152 nM | 1390 nM | > 42300 nM | > 42300 nM | 421 nM | > 23200 nM | 1680 nM | 89.7 nM | 378 nM | > 18100 nM | 1310 nM | 38100 nM |
| O=C1CC(C(=O)N2CCC(c3nc(-c4cccnc4)ncc3-c3ccccc3)CC2)c2ccccc21 (stereo not given) | 4090 nM |  |  |  |  |  |  |  |  |  |  | 2730 nM |  |  |  |  |
| COc1ccccc1/N=C1\C=C(NS(=O)(=O)c2ccc(C(C)C)cc2)c2ccccc2C1=O | 132 nM | 1790 nM | > 34500 nM | 290 nM | > 8870 nM | 190 nM | > 34500 nM | > 34500 nM | 627 nM | > 18900 nM | 280 nM | 598 nM | 450 nM | > 14800 nM | 343 nM | > 34500 nM |
| CC(C)c1ccc(S(=O)(=O)NC2=C/C(=N\c3ccc(O)cc3)C(=O)c3ccccc32)cc1 | 125 nM | 750 nM | 3580 nM | 425 nM | 823 nM | 290 nM | 3020 nM | 5470 nM | 946 nM | > 19000 nM | 836 nM | 346 nM | 547 nM | > 14900 nM | 288 nM | 2220 nM |
| Oc1ccc(I)cc1/C=C/c1cc(O)c2ccccc2n1 | 5340 nM |  |  |  |  |  |  |  |  |  |  | > 15000 nM |  |  |  |  |
